Data reported in ChEMBL document CHEMBL3632509, “Inhibition of Inflammatory and Neuropathic Pain by Targeting a Mu Opioid Receptor/Chemokine Receptor5 Heteromer (MOR-CCR5)” (J Med Chem, 2015).
Active and inactive are the calls of the source.

What was measured:
Mus musculus [1] = assay: Antinociceptive activity in i.t dosed normal ICR-CD1 mouse assessed as withdrawal latency for radiant heat by tail flick assay; assay type: functional
Outline: (§1)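 Male ICR-CD1 mice (17–25 g); LPS groups given LPS 1 mg/kg i.p. 24 h before testing, others untreated. Compound dissolved in 5% DMSO, diluted to <1% DMSO, given i.t. or i.c.v. in 5 µl to conscious mice. Radiant-heat tail flick, latency before and at peak time after drug, 10 s cut-off; %MPE = (test−control)/(10−control)×100. At least three groups of 8–10 mice per dose–response curve, each mouse used once.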

Mus musculus [2] = assay: Antinociceptive activity in normal ICR-CD1 mouse assessed as withdrawal latency for radiant heat at 1000 pmol, icv by tail flick assay; assay type: functional; outline: as §1
Mus musculus [3] = assay: Selectivity ratio of ED50 for antinociceptive activity in i.c.v dosed ICR-CD1 mouse to ED50 for i.t dosed ICR-CD1 mouse; assay type: functional
Outline: (§2)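 Ratios compare i.c.v. with i.t. dosing, or untreated mice with LPS-pretreated mice (1 mg/kg i.p., 24 h). All mice are male ICR-CD1.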

Mus musculus [4] = assay: Toxicity in i.t dosed ICR-CD1 mouse at ED50 after 24 hrs; assay type: organism-based; settings: in vivo, icv_or_intrathecal
Outline: (§3)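 Acute tolerance in male ICR-CD1 mice, either untreated or given LPS 1 mg/kg i.p. 24 h before testing. The ED80–90 dose is given i.t. or i.c.v. (5 µl, <1% DMSO) on day 1. The same dose is given again 24 h later to the same mouse and retested by radiant-heat tail flick (10 s cut-off, %MPE).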

Mus musculus [5] = assay: Antinociceptive activity in i.t dosed LPS-induced ICR-CD1 mouse thermal hyperalgesia model assessed as withdrawal latency for radiant heat by tail flick assay; assay type: functional; outline: as §1
Mus musculus [6] = species on record: Mus musculus; assay: Antinociceptive activity in LPS-induced ICR-CD1 mouse thermal hyperalgesia model assessed as withdrawal latency for radiant heat at 1000 pmol i.c.v by tail flick assay; assay type: functional; outline: as §1
Mus musculus [7] = assay: Antinociceptive activity in i.t dosed LPS-induced ICR-CD1 mouse thermal hyperalgesia model assessed as withdrawal latency for radiant heat at ED50 after 24 hrs by tail flick assay; assay type: functional; outline: as §3
Mus musculus [8] = assay: Selectivity ratio of ED50 for antinociceptive activity in i.c.v dosed LPS-induced ICR-CD1 mouse thermal hyperalgesia model to ED50 for i.t dosed LPS-induced ICR-CD1 mouse thermal hyperalgesia model; assay type: functional; outline: as §2
Mus musculus [9] = assay: Antinociceptive activity in i.t dosed LPS-induced ICR-CD1 mouse thermal hyperalgesia model assessed as withdrawal latency for radiant heat by tail flick assay relative to TAK-220 and N-((4aS,7S,7aR,12bS)-4a,9-Dihydroxy-3-methyl-2,3,4,4a,5,6,7,7a-octahydro-1H-4,12-methanobenzofuro[3,2-e][…]-7-yl)-2-((3,7,17-trioxo-5-oxa-2,8,16-triazaoctadecan-18-yl)oxy)acetamide combination; assay type: functional
Mus musculus [10] = assay: Antinociceptive activity in i.c.v dosed LPS-induced ICR-CD1 mouse thermal hyperalgesia model assessed as withdrawal latency for radiant heat by tail flick assay; assay type: functional; outline: as §1
Mus musculus [11] = assay: Toxicity in i.t dosed LPS-induced ICR-CD1 mouse thermal hyperalgesia model at ED50 after 24 hrs; assay type: organism-based; settings: in vivo, icv_or_intrathecal; outline: as §3
Mus musculus [12] = assay: Toxicity in i.c.v dosed LPS-induced ICR-CD1 mouse thermal hyperalgesia model at ED50 after 24 hrs; assay type: organism-based; settings: in vivo, icv_or_intrathecal; outline: as §3
Mus musculus [13] = assay: Antinociceptive activity in normal ICR-CD1 mouse assessed as withdrawal latency for radiant heat at 250 pmol, icv by tail flick assay; assay type: functional; outline: as §1
Mus musculus [14] = assay: Antinociceptive activity in i.t dosed complete Freund's adjuvant-induced ICR-CD1 mouse mechanical hyperalgesia model by von Frey test; assay type: functional
Mus musculus [15] = species on record: Mus musculus; assay: Antinociceptive activity in normal ICR-CD1 mouse assessed as withdrawal latency for radiant heat at 500 pmol, it by tail flick assay; assay type: functional; outline: as §1
Mus musculus [16] = assay: Antinociceptive activity in normal ICR-CD1 mouse assessed as withdrawal latency for radiant heat at 500 pmol, icv by tail flick assay; assay type: functional; outline: as §1
Mus musculus [17] = species on record: Mus musculus; assay: Antinociceptive activity in LPS-induced ICR-CD1 mouse thermal hyperalgesia model assessed as withdrawal latency for radiant heat at 1000 pmol i.t by tail flick assay; assay type: functional; outline: as §1
Mus musculus [18] = species on record: Mus musculus; assay: Antinociceptive activity in LPS-induced ICR-CD1 mouse thermal hyperalgesia model assessed as withdrawal latency for radiant heat at 500 pmol i.c.v by tail flick assay; assay type: functional; outline: as §1
Mus musculus [19] = assay: Antinociceptive activity in i.t dosed LPS-induced ICR-CD1 mouse thermal hyperalgesia model assessed as withdrawal latency for radiant heat by tail flick assay relative to morphine; assay type: functional
Mus musculus [20] = assay: Selectivity ratio of ED50 for antinociceptive activity in i.t dosed normal ICR-CD1 mouse to ED50 for i.t dosed LPS-induced ICR-CD1 mouse thermal hyperalgesia model; assay type: functional; outline: as §2
Mus musculus [21] = assay: Antinociceptive activity in i.t dosed LPS-induced ICR-CD1 mouse thermal hyperalgesia model assessed as withdrawal latency for radiant heat at ED50 by tail flick assay in presence of 45 mg/kg, ip minocycline; assay type: functional, organism-based
Outline: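 Male ICR-CD1 mice get LPS 1 mg/kg i.p. and 24 h later minocycline HCl 45 mg/kg i.p. in distilled water. Test compound is given i.t. 4 h after minocycline. Antinociception is read by radiant-heat tail flick (10 s cut-off) as %MPE. The ED50 comes from a dose–response curve, groups of n=8.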

[22] = target: C-C chemokine receptor type 5 (Homo sapiens) (UniProt P51681); assay: Antagonist activity at CCR5 receptor (unknown origin) expressed in HEK293 cells assessed as inhibition of CCl5-induced calcium release at 1 uM by FLIPR assay; assay type: functional, cell-based
Sequence of C-C chemokine receptor type 5 (Homo sapiens) (P51681 whole entry, looked up): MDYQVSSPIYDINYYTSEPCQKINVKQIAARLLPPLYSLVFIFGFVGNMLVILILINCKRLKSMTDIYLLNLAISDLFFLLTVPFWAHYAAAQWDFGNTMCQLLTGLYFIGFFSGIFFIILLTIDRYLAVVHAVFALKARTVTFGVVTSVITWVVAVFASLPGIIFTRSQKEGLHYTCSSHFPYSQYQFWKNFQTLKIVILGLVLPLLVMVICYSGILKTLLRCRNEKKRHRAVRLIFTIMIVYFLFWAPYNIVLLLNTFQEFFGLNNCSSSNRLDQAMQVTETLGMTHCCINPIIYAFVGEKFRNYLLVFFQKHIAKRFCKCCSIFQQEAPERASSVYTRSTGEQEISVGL

Mus musculus [23] = species on record: Mus musculus; assay: Antinociceptive activity in normal ICR-CD1 mouse assessed as withdrawal latency for radiant heat at 1000 pmol, it by tail flick assay; assay type: functional; outline: as §1
Mus musculus [24] = assay: Antinociceptive activity in i.c.v dosed normal ICR-CD1 mouse assessed as withdrawal latency for radiant heat by tail flick assay; assay type: functional; outline: as §1
Mus musculus [25] = assay: Toxicity in i.c.v dosed ICR-CD1 mouse at ED50 after 24 hrs; assay type: organism-based; settings: in vivo, icv_or_intrathecal; outline: as §3

Compound: Cc1ccc(N(CCCN2CCC(Cc3ccc(C(N)=O)cc3)CC2)C(=O)C2CCN(C(=O)COCC(=O)NCCCCCCCCCNC(=O)COCC(=O)N[C@H]3CC[C@@]4(O)[C@H]5Cc6ccc(O)c7c6[C@@]4(CCN5C)[C@H]3O7)CC2)cc1Cl
- ED50 (Mus musculus [1]): 15.83 pmol
- MPE (Mus musculus [2]): 54.5%
- Ratio ED50 (Mus musculus [3]): 63.98
- Activity (Mus musculus [4]): Non-toxic
- ED50 (Mus musculus [5]): 8.43 pmol
- MPE (Mus musculus [6]): 63.1%
- MPE (Mus musculus [7]): 24%
- Ratio ED50 (Mus musculus [8]): 118.62
- Selectivity Index (Mus musculus [9]): 6.2

Compound: Cc1ccc(N(CCCN2CCC(Cc3ccc(C(N)=O)cc3)CC2)C(=O)C2CCN(C(=O)COCC(=O)NCCCCCCCNC(=O)COCC(=O)N[C@H]3CC[C@@]4(O)[C@H]5Cc6ccc(O)c7c6[C@@]4(CCN5C)[C@H]3O7)CC2)cc1Cl
- ED50 (Mus musculus [1]): 166.4 pmol
- Ratio ED50 (Mus musculus [3]): 1.5
- Activity (Mus musculus [4]): Toxic
- ED50 (Mus musculus [5]): 11.41 pmol
- ED50 (Mus musculus [10]): 692.4 pmol
- Activity (Mus musculus [11]): Non-toxic
- Activity (Mus musculus [12]): Toxic
- Ratio ED50 (Mus musculus [8]): 60.68
- Selectivity Index (Mus musculus [9]): 4.5
- MPE (Mus musculus [13]): 35.9%

Compound: CN1CC[C@]23c4c5ccc(O)c4O[C@H]2[C@@H](O)C=C[C@H]3[C@H]1C5 [MORPHINE]
- ED50 (Mus musculus [1]): 27 pmol
- Ratio ED50 (Mus musculus [3]): 11
- ED50 (Mus musculus [5]): 35 pmol
- Ratio ED50 (Mus musculus [8]): 8
- ED50 (Mus musculus [14]): 15 pmol

Compound: CNC(=O)COCC(=O)NCCCCCCCNC(=O)COCC(=O)N1CCC(C(=O)N(CCCN2CCC(Cc3ccc(C(N)=O)cc3)CC2)c2ccc(C)c(Cl)c2)CC1
- MPE (Mus musculus [15]): 28.1%
- MPE (Mus musculus [16]): 43.9%
- MPE (Mus musculus [17]): 32.4%
- MPE (Mus musculus [6]): 51.9%

Compound: Cc1ccc(N(CCCN2CCC(Cc3ccc(C(N)=O)cc3)CC2)C(=O)C2CCN(C(=O)COCC(=O)NCCCCCCCCCCNC(=O)COCC(=O)N[C@H]3CC[C@@]4(O)[C@H]5Cc6ccc(O)c7c6[C@@]4(CCN5C)[C@H]3O7)CC2)cc1Cl
- ED50 (Mus musculus [1]): 45.75 pmol
- MPE (Mus musculus [16]): 49.7%
- Activity (Mus musculus [4]): Non-toxic
- ED50 (Mus musculus [5]): 0.01461 pmol
- MPE (Mus musculus [18]): 41.1%
- Activity (Mus musculus [11]): Non-toxic
- fold change (FC) (Mus musculus [19]): 1500
- Selectivity Index (Mus musculus [9]): 3559
- Selectivity Index (Mus musculus [20]): 3000
- Activity (Mus musculus [21]): inactive

Compound: Cc1ccc(N(CCCN2CCC(Cc3ccc(C(N)=O)cc3)CC2)C(=O)C2CCN(C(=O)COCC(=O)NCCCCCCCCCCCCNC(=O)COCC(=O)N[C@H]3CC[C@@]4(O)[C@H]5Cc6ccc(O)c7c6[C@@]4(CCN5C)[C@H]3O7)CC2)cc1Cl
- ED50 (Mus musculus [1]): 336.9 pmol
- MPE (Mus musculus [2]): 27.6%
- Ratio ED50 (Mus musculus [3]): 2.97
- Activity (Mus musculus [4]): Toxic
- ED50 (Mus musculus [5]): 122.7 pmol
- MPE (Mus musculus [6]): 55.7%
- Activity (Mus musculus [11]): Toxic
- Selectivity Index (Mus musculus [9]): 0.4

Compound: CC(=O)N1CCC(C(=O)N(CCCN2CCC(Cc3ccc(C(N)=O)cc3)CC2)c2ccc(C)c(Cl)c2)CC1
- Activity [22]: Active
- MPE (Mus musculus [23]): 34.2%
- MPE (Mus musculus [2]): 26.2%
- Ratio ED50 (Mus musculus [3]): 1
- MPE (Mus musculus [17]): 49%
- MPE (Mus musculus [6]): 7.6%
- Ratio ED50 (Mus musculus [8]): 6.48

Compound: Cc1ccc(N(CCCN2CCC(Cc3ccc(C(N)=O)cc3)CC2)C(=O)C2CCN(C(=O)COCC(=O)NCCCCCNC(=O)COCC(=O)N[C@H]3CC[C@@]4(O)[C@H]5Cc6ccc(O)c7c6[C@@]4(CCN5C)[C@H]3O7)CC2)cc1Cl
- ED50 (Mus musculus [1]): 370.6 pmol
- ED50 (Mus musculus [24]): 358.2 pmol
- Ratio ED50 (Mus musculus [3]): 3.14
- Activity (Mus musculus [4]): Toxic
- Activity (Mus musculus [25]): Toxic
- ED50 (Mus musculus [5]): 10.92 pmol
- ED50 (Mus musculus [10]): 187.1 pmol
- Activity (Mus musculus [11]): Non-toxic
- Activity (Mus musculus [12]): Toxic
- Ratio ED50 (Mus musculus [8]): 6.38
- Selectivity Index (Mus musculus [9]): 4.8

Compound: CNC(=O)COCC(=O)NCCCCCCCNC(=O)COCC(=O)N[C@H]1CC[C@@]2(O)[C@H]3Cc4ccc(O)c5c4[C@@]2(CCN3C)[C@H]1O5
- ED50 (Mus musculus [1]): 113.3 pmol
- ED50 (Mus musculus [24]): 108.2 pmol
- Ratio ED50 (Mus musculus [3]): 0.95
- Activity (Mus musculus [4]): Toxic
- Activity (Mus musculus [25]): Toxic
- ED50 (Mus musculus [5]): 21.29 pmol
- ED50 (Mus musculus [10]): 168.9 pmol
- Activity (Mus musculus [11]): Toxic
- Activity (Mus musculus [12]): Toxic
- Ratio ED50 (Mus musculus [8]): 7.93

Compound: CNC(=O)COCC(=O)N1CCC(C(=O)N(CCCN2CCC(Cc3ccc(C(N)=O)cc3)CC2)c2ccc(C)c(Cl)c2)CC1
- Activity [22]: Active

Compound: Cc1ccc(N(CCCN2CCC(Cc3ccc(C(N)=O)cc3)CC2)C(=O)C2CCN(C(=O)COCC(=O)NCCNC(=O)COCC(=O)N[C@H]3CC[C@@]4(O)[C@H]5Cc6ccc(O)c7c6[C@@]4(CCN5C)[C@H]3O7)CC2)cc1Cl
- ED50 (Mus musculus [1]): 32.34 pmol
- ED50 (Mus musculus [24]): 106.6 pmol
- Ratio ED50 (Mus musculus [3]): 3.29
- Activity (Mus musculus [4]): Non-toxic
- Activity (Mus musculus [25]): Toxic
- ED50 (Mus musculus [5]): 10.6 pmol
- ED50 (Mus musculus [10]): 56.41 pmol
- Activity (Mus musculus [11]): Non-toxic
- Activity (Mus musculus [12]): Toxic
- Ratio ED50 (Mus musculus [8]): 5.32
- Selectivity Index (Mus musculus [9]): 4.9
